{"source": "paper PMC8322834", "about": "(Biochemistry, 2020)", "key": {"ADP-DnaK [1]": {"target": "T1, ADP-DnaK (Escherichia coli, UniProt P0A6Y8)", "T1 sequence (P0A6Y8 whole entry)": "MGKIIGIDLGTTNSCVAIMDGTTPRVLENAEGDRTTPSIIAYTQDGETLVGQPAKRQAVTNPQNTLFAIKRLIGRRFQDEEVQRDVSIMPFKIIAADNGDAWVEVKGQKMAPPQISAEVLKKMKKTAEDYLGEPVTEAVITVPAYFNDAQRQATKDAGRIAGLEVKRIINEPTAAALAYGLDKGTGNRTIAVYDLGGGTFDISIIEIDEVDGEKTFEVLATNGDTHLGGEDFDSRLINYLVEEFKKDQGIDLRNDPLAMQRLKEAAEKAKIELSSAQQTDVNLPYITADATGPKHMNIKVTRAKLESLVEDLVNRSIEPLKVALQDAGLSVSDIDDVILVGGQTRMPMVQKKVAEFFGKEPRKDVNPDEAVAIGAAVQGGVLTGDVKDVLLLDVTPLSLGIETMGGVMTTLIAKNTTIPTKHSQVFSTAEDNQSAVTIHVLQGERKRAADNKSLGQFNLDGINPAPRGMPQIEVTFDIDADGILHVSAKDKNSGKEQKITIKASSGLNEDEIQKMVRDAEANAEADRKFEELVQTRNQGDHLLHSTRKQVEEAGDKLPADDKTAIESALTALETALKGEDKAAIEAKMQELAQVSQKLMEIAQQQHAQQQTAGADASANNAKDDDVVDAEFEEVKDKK", "test": "steady-state fluorescence anisotropy, direct binding to ADP-DnaK", "set-up": "species or system E. coli", "conditions": "Q taken to be 1.0, Figure S3"}, "DnaK/DnaJ/GrpE (K/J/E)": {"system": "DnaK/DnaJ/GrpE (K/J/E)", "conditions": "simple buffer conditions, 400 μM KLR-70, 30 °C, 1 hr"}, "[2]": {"system": "wild-type E. coli (ATCC 25922) cells", "type": "cell-based", "conditions": "ATCC 25922, 18 h"}, "DnaK (ADP-state)": {"target": "DnaK (ADP-state) (Escherichia coli, UniProt P0A6Y8)", "sequence (P0A6Y8 whole entry)": "as above", "test": "native gel electrophoresis", "type": "binding, E. coli", "how_it_was_run": "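DnaK (5 μM) was incubated with test peptide (0–50 μM, independent samples) for 1 hr at 21.5 ± 0.5 °C. Native gels used 32 mM Tris-acetate pH 7.5 running buffer at 200 V for 5 hrs, water-cooled. DnaK band intensity profiles were fit to a sum of two Gaussians to build binding isotherms. KD1 is the mean of n = 3 independent experiments ± standard error.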"}, "ADP-DnaK [3]": {"target": "T1, ADP-DnaK", "test": "steady-state fluorescence anisotropy, competitive binding to ADP-DnaK", "set-up": "species or system E. coli"}, "GroEL/ES": {"system": "GroEL/ES", "conditions": "c.f. mix, purified GroEL (0.5 μM) / GroES (1.0 μM), 30 °C, 1 hr, Figure S5"}, "[4]": {"test": "far-UV circular dichroism", "type": "physicochemical", "conditions": "1.3 mM HEPES (pH 7.0), room temperature", "how_it_was_run": "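Test peptide at 20 μM in 1.3 mM HEPES pH 7.0, room temperature. Far-UV spectra recorded from 190 to 260 nm in 1 nm steps at 20 s/step. Each spectrum is the average of n = 2 independent experiments. Secondary structure was deconvoluted with CONTINLL.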"}, "[5]": {"system": "nascent apoMb biosynthesis (cell-free transcription-translation)", "test": "cell-free expression of apoMb", "type": "biochemical, E. coli", "conditions": "37 °C, 20 min"}}, "note": "“Also recorded” adds a separate entry of the source. Non-standard residues stand in square brackets, D forms with d. Residues, ends and D or L forms follow the SMILES beside them. *: point of attachment. X1 = N=c1ccc2c(-c3ccc(C(=O)NCCCCCN4C(=O)CC(*)C4=O)cc3C(=O)O)c3ccc(N)c(S(=O)(=O)O)c3oc-2c1S(=O)(=O)O", "data": [{"molecule": "CC(C)C[C@H](NC(=O)[C@H](CCCCN)NC(=O)[C@H](CCCCN)NC(=O)CNC(=O)[C@H](CCCNC(=N)N)NC(=O)[C@@H](N)CCCNC(=N)N)C(=O)N[C@@H](CC(C)C)C(=O)N[C@@H](CC(C)C)C(=O)N[C@@H](CC(C)C)C(=O)N[C@@H](CC(C)C)C(=O)N[C@@H](CCCCN)C(=O)N[C@@H](CCCCN)C(=O)N[C@@H](CCCCN)C(=O)NCC(=O)N[C@@H](CSC1CC(=O)N(CCCCCNC(=O)c2ccc(-c3c4ccc(=N)c(S(=O)(=O)O)c-4oc4c(S(=O)(=O)O)c(N)ccc34)c(C(=O)O)c2)C1=O)C(=O)O", "note": "(stereo partly drawn) [KLR-70-C-AF488] (H-RRGKKLLLLLKKKGC(X1)-OH; N-terminus and C-terminus assumed)", "values": [{"measurement": "change in total fluorescence intensity in presence of ADP-DnaK", "setting": "ADP-DnaK [1]", "result": "no statistically significant changes in total fluorescence intensity"}]}, {"molecule": "CC(C)C[C@H](NC(=O)[C@H](CCCCN)NC(=O)[C@H](CCCCN)NC(=O)CNC(=O)[C@H](CCCNC(=N)N)NC(=O)[C@@H](N)CCCNC(=N)N)C(=O)N[C@@H](CC(C)C)C(=O)N[C@@H](CC(C)C)C(=O)N[C@@H](CC(C)C)C(=O)N[C@@H](CC(C)C)C(=O)N[C@@H](CCCCN)C(=O)N[C@@H](CCCCN)C(=O)N[C@@H](CCCCN)C(=O)NCC(=O)O", "note": "[KLR-70] (H-RRGKKLLLLLKKKG-OH)", "values": [{"measurement": "inhibition of K/J/E-mediated luciferase refolding", "setting": "DnaK/DnaJ/GrpE (K/J/E)", "result": "fully inhibits K/J/E-mediated luciferase refolding"}, {"measurement": "MIC", "setting": "[2]", "result": "41 to 83", "unit": "µg/mL"}, {"measurement": "Kd", "setting": "DnaK (ADP-state)", "result": "158 ± 73", "unit": "nM"}, {"measurement": "Kd", "setting": "ADP-DnaK [3]", "result": "890 ± 390", "unit": "nM"}, {"measurement": "effect on GroEL/ES-mediated luciferase refolding", "setting": "GroEL/ES", "result": "only weakly reduces the GroEL/ES-mediated refolding of luciferase"}, {"measurement": "secondary structure in solution", "setting": "[4]", "result": "mostly unordered; also recorded: predominantly unstructured in solution"}, {"measurement": "effect on nascent apoMb expression", "setting": "[5]; 150 μM peptide, Δtig S30 extract, pH 7.0, n = 3", "result": "does not have any influence on apoMb production"}, {"measurement": "effect on nascent apoMb synthesis", "setting": "[5]; 60 – 150 μM KLR-70, Δtig S30 extract, pH 7.0, n = 3", "result": "nascent protein synthesis is not disrupted"}, {"measurement": "effect on nascent apoMb synthesis", "setting": "[5]; 200 – 400 μM KLR-70, Δtig S30 extract, pH 7.0, n = 3", "result": "Partial inhibition of protein expression"}, {"measurement": "highest KLR-70 concentration not disrupting cell-free protein expression", "setting": "[5]; Δtig E. coli cell-free system", "result": "up to 150 μM"}]}, {"molecule": "CC[C@H](C)[C@H](NC(=O)[C@@H](CCCNC(=N)N)NC(=O)[C@H](CCCNC(=N)N)NC(=O)[C@@H]1CCCN1C(=O)[C@@H]1CCCN1C(=O)[C@H](CCCNC(=N)N)NC(=O)[C@@H]1CCCN1C(=O)[C@H](CCCNC(=N)N)NC(=O)[C@@H]1CCCN1C(=O)[C@H](CC(C)C)NC(=O)[C@H](Cc1ccc(O)cc1)NC(=O)[C@@H]1CCCN1C(=O)[C@@H]1CCCN1C(=O)[C@H](CCCCN)NC(=O)[C@H](CC(=O)O)NC(=O)[C@@H](N)C(C)C)C(=O)N[C@@H](Cc1ccc(O)cc1)C(=O)N[C@@H](CC(N)=O)C(=O)N[C@H](CCCNC(=N)N)C(N)=O", "note": "[Onc112, reference compound] (H-VDKPPYLPRPRPPR[dR]IYN[dR]-NH2)", "values": [{"measurement": "MIC", "setting": "[2]", "result": 5, "unit": "µg/mL"}]}]}
